Laboratory results taken from ChEMBL document CHEMBL4622886, “Leucinostatins from Ophiocordyceps spp. and Purpureocillium spp. Demonstrate Selective Antiproliferative Effects in Cells Representing the Luminal Androgen Receptor Subtype of Triple Negative Breast Cancer” (2020).
Calls of active or inactive are those of the source. The rule behind the calls is not given here. Numbered stars: 1 amine (or outer) side, 2 acyl side, 3 side chain; on linkers, the order of the positions; unused ones are H or OH. Square brackets hold non-standard residues; d marks the D form. Peptide text beside a SMILES is read from it. * marks the point of attachment. X1 = CCC(=O)C[C@@H](O)C[C@@H](C)C[C@H](N[*:1])C(=O)[*:2]; X4 = CCCC[C@@H](O)C[C@@H](C)C[C@H](N[*:1])C(=O)[*:2]; X2 = CCC(=O)/C=C/C[C@@H](C)C[C@H](N[*:1])C(=O)[*:2]; X3 = CCC(=O)CCC[C@@H](C)C[C@H](N[*:1])C(=O)[*:2]; Hexenoyl(2E,4S-Me) = CC[C@H](C)/C=C/C(=O)*; Leu(3R-OH) = CC(C)[C@@H](O)[C@H](N)C(=O)O; NH((S)CH(Me)CH2NMe2) = C[C@@H](CN(C)C)N*; Pro(4S-Me) = C[C@@H]1CN[C@H](C(=O)O)C1; NH((S)CH(CH3)CH2NHMe) = CNC[C@H](C)N*; Aib = CC(C)(N)C(=O)O; βAla = NCCC(=O)O

Experiments:
BT-549 [1] = assay: Antiproliferative activity against human BT549 cells up to 100 nM incubated for 48 hrs by sulforhodamine B assay; type: functional, cell-based
Procedure, shortened: (§1)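 Cells (RPMI-1640 with 5% FBS, 0.5% gentamicin; used within 4 months of thaw) were seeded at set densities, allowed to adhere, then treated 48 h with compound or DMSO vehicle. Cells were fixed and SRB-stained, with absorbance read at 560 nm. GI50 vs vehicle was taken by non-linear regression; three independent experiments, each in triplicate.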

HCC1806 [2] = assay: Antiproliferative activity against human HCC1806 cells up to 100 nM incubated for 48 hrs by sulforhodamine B assay; type: functional, cell-based; procedure, shortened: as §1
SUM185PE [3] = assay: Antiproliferative activity against human SUM185PE cells at 1 to 100 nM incubated for 48 hrs by sulforhodamine B assay; type: functional, cell-based
Procedure, shortened: (§2)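 IMEM with 5% FBS and 0.3% gentamicin; cells used within 4 months of thaw. After seeding at set densities and adhering, cells got compound or DMSO vehicle for 48 h, then were fixed and SRB-stained, with A560 read. GI50 (50% proliferation inhibition vs vehicle) came from non-linear regression of concentration-response curves; three independent experiments, each in triplicate.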

MDA-MB-231 [4] = assay: Antiproliferative activity against human MDA-MB-231 cells up to 100 nM incubated for 48 hrs by sulforhodamine B assay; type: functional, cell-based; procedure, shortened: as §2
HCC1937 [5] = assay: Antiproliferative activity against human HCC1937 cells at >1 uM incubated for 48 hrs by sulforhodamine B assay; type: functional, cell-based; procedure, shortened: as §1
MDA-MB-453 [6] = assay: Antiproliferative activity against human MDA-MB-453 cells at > 1 uM incubated for 48 hrs by sulforhodamine B assay; type: functional, cell-based; procedure, shortened: as §2
HCC1806 [7] = assay: Antiproliferative activity against human HCC1806 cells at >1 uM incubated for 48 hrs by sulforhodamine B assay; type: functional, cell-based; procedure, shortened: as §1
MDA-MB-453 [8] = assay: Antiproliferative activity against human MDA-MB-453 cells at 1 to 100 nM incubated for 48 hrs by sulforhodamine B assay; type: functional, cell-based; procedure, shortened: as §2
HCC1937 [9] = assay: Antiproliferative activity against human HCC1937 cells up to 100 nM incubated for 48 hrs by sulforhodamine B assay; type: functional, cell-based; procedure, shortened: as §1
MDA-MB-231 [10] = assay: Antiproliferative activity against human MDA-MB-231 cells incubated for 48 hrs by sulforhodamine B assay; type: functional; details: MDA-MB-231, 48 h; procedure, shortened: as §2
MDA-MB-231 [11] = assay: Antiproliferative activity against human MDA-MB-231 cells at > 1 uM incubated for 48 hrs by sulforhodamine B assay; type: functional, cell-based; procedure, shortened: as §2
BT-549 [12] = assay: Antiproliferative activity against human BT549 cells at >1 uM incubated for 48 hrs by sulforhodamine B assay; type: functional, cell-based; procedure, shortened: as §1
MDA-MB-453 [13] = assay: Antiproliferative activity against human MDA-MB-453 cells incubated for 48 hrs by sulforhodamine B assay; type: functional; details: MDA-MB-453, 48 h; procedure, shortened: as §2
SUM185PE [14] = assay: Antiproliferative activity against human SUM185PE cells incubated for 48 hrs by sulforhodamine B assay; type: functional; procedure, shortened: as §2

Compound | Activity (BT-549 [1]) | Activity (HCC1806 [2]) | Activity (SUM185PE [3]) | Activity (MDA-MB-231 [4]) | Activity (HCC1937 [5]) | Activity (MDA-MB-453 [6]) | Activity (HCC1806 [7]) | Activity (MDA-MB-453 [8]) | Activity (HCC1937 [9]) | GI50 (MDA-MB-231 [10]) [nM] | Activity (MDA-MB-231 [11]) | Activity (BT-549 [12]) | GI50 (MDA-MB-453 [13]) [nM] | GI50 (SUM185PE [14]) [nM]
CCC(=O)CCC[C@@H](C)C[C@H](NC(=O)[C@@H]1C[C@H](C)CN1C(=O)/C=C/[C@@H](C)CC)C(=O)N[C@H](C(=O)NC(C)(C)C(=O)N[C@@H](CC(C)C)C(=O)N[C@@H](CC(C)C)C(=O)NC(C)(C)C(=O)NC(C)(C)C(=O)NCCC(=O)N[C@@H](C)CN(C)C)[C@H](O)C(C)C ({Hexenoyl(2E,4S-Me)}-[Pro(4S-Me)][X3][Leu(3R-OH)][Aib]LL[Aib][Aib][βAla]-{NH((S)CH(Me)CH2NMe2)}) | inactive | inactive | Active | inactive | Active | Active | Active | Active | inactive | > 100 | Active | Active |  | 
CCCC[C@@H](O)C[C@@H](C)C[C@H](NC(=O)[C@@H]1C[C@H](C)CN1C(=O)/C=C/[C@@H](C)CC)C(=O)N[C@H](C(=O)NC(C)(C)C(=O)N[C@@H](CC(C)C)C(=O)N[C@@H](CC(C)C)C(=O)NC(C)(C)C(=O)NC(C)(C)C(=O)NCCC(=O)N[C@@H](C)CNC)[C@H](O)C(C)C ({Hexenoyl(2E,4S-Me)}-[Pro(4S-Me)][X4][Leu(3R-OH)][Aib]LL[Aib][Aib][βAla]-{NH((S)CH(CH3)CH2NHMe)}) | inactive | inactive | Active | inactive | Active | Active | Active | Active | inactive | > 100 | Active | Active |  | 
CC[C@H](C)/C=C/C(=O)N1C[C@@H](C)C[C@H]1C(=O)N[C@@H](CC(C)C)C(=O)N[C@H](C(=O)NC(C)(C)C(=O)N[C@@H](CC(C)C)C(=O)N[C@@H](CC(C)C)C(=O)NC(C)(C)C(=O)NC(C)(C)C(=O)NCCC(=O)N[C@@H](C)CN(C)C)[C@H](O)C(C)C ({Hexenoyl(2E,4S-Me)}-[Pro(4S-Me)]L[Leu(3R-OH)][Aib]LL[Aib][Aib][βAla]-{NH((S)CH(Me)CH2NMe2)}) | inactive | inactive | Active | inactive | Active | Active | Active | Active | inactive | > 100 | Active | Active | 2.3 | 1.4
CCC(=O)CCC[C@@H](C)C[C@H](NC(=O)[C@@H]1C[C@H](C)CN1C(=O)/C=C/[C@@H](C)CC)C(=O)N[C@H](C(=O)NC(C)(C)C(=O)N[C@@H](CC(C)C)C(=O)N[C@@H](CC(C)C)C(=O)NC(C)(C)C(=O)NC(C)(C)C(=O)NCCC(=O)N[C@@H](C)CNC)[C@H](O)C(C)C ({Hexenoyl(2E,4S-Me)}-[Pro(4S-Me)][X3][Leu(3R-OH)][Aib]LL[Aib][Aib][βAla]-{NH((S)CH(CH3)CH2NHMe)}) | inactive | inactive | Active | inactive | Active | Active | Active | Active | inactive | > 100 | Active | Active |  | 
CCC(=O)C[C@@H](O)C[C@@H](C)C[C@H](NC(=O)[C@@H]1C[C@H](C)CN1C(=O)/C=C/[C@@H](C)CC)C(=O)N[C@H](C(=O)NC(C)(C)C(=O)N[C@@H](CC(C)C)C(=O)N[C@@H](CC(C)C)C(=O)NC(C)(C)C(=O)NC(C)(C)C(=O)NCCC(=O)N[C@@H](C)CN(C)C)[C@H](O)C(C)C ({Hexenoyl(2E,4S-Me)}-[Pro(4S-Me)][X1][Leu(3R-OH)][Aib]LL[Aib][Aib][βAla]-{NH((S)CH(Me)CH2NMe2)}) | inactive | inactive | Active | inactive | Active | Active | Active | Active | inactive |  | Active | Active |  | 
CCCC[C@@H](O)C[C@@H](C)C[C@H](NC(=O)[C@@H]1C[C@H](C)CN1C(=O)/C=C/[C@@H](C)CC)C(=O)N[C@H](C(=O)NC(C)(C)C(=O)N[C@@H](CC(C)C)C(=O)N[C@@H](CC(C)C)C(=O)NC(C)(C)C(=O)NC(C)(C)C(=O)NCCC(=O)N[C@@H](C)CN(C)C)[C@H](O)C(C)C ({Hexenoyl(2E,4S-Me)}-[Pro(4S-Me)][X4][Leu(3R-OH)][Aib]LL[Aib][Aib][βAla]-{NH((S)CH(Me)CH2NMe2)}) | inactive | inactive | Active | inactive | Active | Active | Active | Active | inactive | > 100 | Active | Active |  | 
CCC(=O)/C=C/C[C@@H](C)C[C@H](NC(=O)[C@@H]1C[C@H](C)CN1C(=O)/C=C/[C@@H](C)CC)C(=O)N[C@H](C(=O)NC(C)(C)C(=O)N[C@@H](CC(C)C)C(=O)N[C@@H](CC(C)C)C(=O)NC(C)(C)C(=O)NC(C)(C)C(=O)NCCC(=O)N[C@@H](C)CNC)[C@H](O)C(C)C ({Hexenoyl(2E,4S-Me)}-[Pro(4S-Me)][X2][Leu(3R-OH)][Aib]LL[Aib][Aib][βAla]-{NH((S)CH(CH3)CH2NHMe)}) | inactive | inactive | Active | inactive | Active | Active | Active | Active | inactive | > 100 | Active | Active | 4 | 2.2
CC[C@H](C)/C=C/C(=O)N1C[C@@H](C)C[C@H]1C(=O)N[C@@H](CC(C)C)C(=O)N[C@H](C(=O)NC(C)(C)C(=O)N[C@@H](CC(C)C)C(=O)N[C@@H](CC(C)C)C(=O)NC(C)(C)C(=O)NC(C)(C)C(=O)NCCC(=O)N[C@@H](C)CNC)[C@H](O)C(C)C ({Hexenoyl(2E,4S-Me)}-[Pro(4S-Me)]L[Leu(3R-OH)][Aib]LL[Aib][Aib][βAla]-{NH((S)CH(CH3)CH2NHMe)}) | inactive | inactive | Active | inactive | Active | Active | Active | Active | inactive | > 100 | Active | Active | 2.6 | 2
